Experimental data taken from ChEMBL document CHEMBL1142383, “Discovery of potent cholecystokinin-2 receptor antagonists: elucidation of key pharmacophore elements by X-ray crystallographic and NMR conformational analysis” (Bioorg Med Chem, 2008).

Legend:
[1] = biological target: T1, Gastrin/cholecystokinin type B receptor (Homo sapiens, UniProt P32239); test: Displacement of [125I]CCK8S from human CCK2R
T1 sequence (P32239 whole entry): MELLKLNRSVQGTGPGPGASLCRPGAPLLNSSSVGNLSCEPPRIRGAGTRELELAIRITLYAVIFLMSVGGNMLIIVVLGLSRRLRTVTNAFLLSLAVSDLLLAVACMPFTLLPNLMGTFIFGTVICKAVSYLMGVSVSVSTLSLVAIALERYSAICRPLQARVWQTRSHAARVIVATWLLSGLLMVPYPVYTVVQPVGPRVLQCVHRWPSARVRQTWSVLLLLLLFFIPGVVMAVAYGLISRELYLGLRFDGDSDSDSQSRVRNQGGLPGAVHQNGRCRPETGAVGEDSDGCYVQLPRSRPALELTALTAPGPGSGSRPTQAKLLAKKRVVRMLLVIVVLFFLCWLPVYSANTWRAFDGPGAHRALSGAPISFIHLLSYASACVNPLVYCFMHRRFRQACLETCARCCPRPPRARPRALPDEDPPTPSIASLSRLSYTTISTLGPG
In short: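 Radioligand competition binding at human CCK-2R against [125I]-CCK-8S. The pIC50 is the concentration displacing 50% of tracer binding, converted to pKi by the Cheng–Prusoff method.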

[2] = biological target: T2, Cholecystokinin receptor type A (Homo sapiens, UniProt P32238); test: Displacement of [125I]CCK8S from human CCK1R
T2 sequence (P32238 whole entry): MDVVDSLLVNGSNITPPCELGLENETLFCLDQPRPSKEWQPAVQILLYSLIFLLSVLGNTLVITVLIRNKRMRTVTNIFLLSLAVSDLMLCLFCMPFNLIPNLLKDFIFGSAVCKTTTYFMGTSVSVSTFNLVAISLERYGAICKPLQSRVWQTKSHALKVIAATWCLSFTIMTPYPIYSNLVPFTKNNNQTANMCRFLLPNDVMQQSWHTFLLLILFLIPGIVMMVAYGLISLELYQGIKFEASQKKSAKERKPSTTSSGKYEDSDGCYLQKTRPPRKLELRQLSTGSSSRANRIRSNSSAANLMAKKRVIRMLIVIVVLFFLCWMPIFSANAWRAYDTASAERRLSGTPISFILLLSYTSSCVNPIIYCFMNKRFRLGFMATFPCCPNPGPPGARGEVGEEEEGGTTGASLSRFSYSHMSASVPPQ

[3] = Half life in rat at 2 umol/kg, iv; assay type: ADME, organism-based; details: in vivo
In short: (§1)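 Rat pharmacokinetics after an intravenous dose of […]. Clearance and half-life were derived from the iv dosing.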

[4] = Bioavailability in rat at 2 umol/kg, po; assay type: ADME, organism-based; details: in vivo
In short: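 Rat oral dosing at […]. Bioavailability is reported as relative fraction absorbed (%F) from the po dose.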

[5] = Metabolic stability in human liver microsome assessed as compound remaining after 30 mins; assay type: ADME; details: liver microsomes, read-out: Stability
In short: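 Incubation for 30 min with pooled human liver microsome preparations (n = 20). Stability is expressed as percent of parent remaining.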

[6] = Clearance in rat at 2 umol/kg, iv; assay type: ADME, organism-based; details: in vivo; in short: as §1

Ki [1] | Ki [2] | half-life [3] | bioavailability [4] | remaining at 0.5 h [5] | clearance [6] | SMILES
1.58 µM | > 10 µM | – | – | – | – | O=C(c1ccc(Br)cc1NS(=O)(=O)c1cccc2[nH]cnc12)N1CCCCC1
0.0794 µM | > 10 µM | – | – | – | – | O=C(c1ccc(Br)cc1NS(=O)(=O)c1cccc2scnc12)N1CCCCC1
– | > 10 µM | 20.4 min | 50% | 21% | 13.8 mL/min/kg | O=C(c1ccc(Br)cc1NS(=O)(=O)c1cccc2nccnc12)N1CCCCC1
3.16 µM | > 10 µM | – | – | – | – | O=C(c1ccc(Br)cc1NS(=O)(=O)c1ccc2ncsc2c1)N1CCCCC1
0.794 µM | > 10 µM | – | – | – | – | O=C(c1ccc(Br)cc1NS(=O)(=O)c1cccc2ncsc12)N1CCCCC1

More lines, now with the values behind:

SMILES | Ki [1] | Ki [2] | half-life [3] | bioavailability [4] | remaining at 0.5 h [5] | clearance [6]
Cn1nnc2c(S(=O)(=O)Nc3cc(Br)ccc3C(=O)N3CCCCC3)cccc21 | 2 µM | > 10 µM | – | – | – | –
Cn1nc2cccc(S(=O)(=O)Nc3cc(Br)ccc3C(=O)N3CCCCC3)c2n1 | 0.794 µM | > 10 µM | – | – | – | –
O=C(NCc1ccc(Cl)cc1)c1ccc(Br)cc1NS(=O)(=O)c1cccc2nsnc12 | 0.501 µM | > 10 µM | – | – | – | –
Cc1nc2cccc(S(=O)(=O)Nc3cc(Br)ccc3C(=O)N3CCCCC3)c2s1 | 5.01 µM | > 10 µM | – | – | – | –
Cn1nc2ccc(S(=O)(=O)Nc3cc(Br)ccc3C(=O)N3CCCCC3)cc2n1 | > 10 µM | > 10 µM | – | – | – | –
